Reference: ChEMBL document CHEMBL5223179, “Phenyl Dihydrouracil: An Alternative Cereblon Binder for PROTAC Design” (ACS Med Chem Lett, 2023)
Calls of active or inactive are those of the source. The calls are words filed in the database; no cut-off is given here.

Columns and labels:
[1] = Chemical stability of compound in human KOPT-K1 cell culture media assessed as half life incubated upto 48 hrs; type: physicochemical
In short: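 Compound stability followed in KOPT-K1 cell culture medium over time; half-life derived from the remaining compound.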

[2] = biological target: T1, Tyrosine-protein kinase Lck (Homo sapiens, UniProt P06239); assay: Induction of HiBiT-tagged LCK degradation in human KOPT-K1 cells after 4 hrs by microplate reader analysis; type: cell-based
Target sequence in this assay (P06239 whole entry): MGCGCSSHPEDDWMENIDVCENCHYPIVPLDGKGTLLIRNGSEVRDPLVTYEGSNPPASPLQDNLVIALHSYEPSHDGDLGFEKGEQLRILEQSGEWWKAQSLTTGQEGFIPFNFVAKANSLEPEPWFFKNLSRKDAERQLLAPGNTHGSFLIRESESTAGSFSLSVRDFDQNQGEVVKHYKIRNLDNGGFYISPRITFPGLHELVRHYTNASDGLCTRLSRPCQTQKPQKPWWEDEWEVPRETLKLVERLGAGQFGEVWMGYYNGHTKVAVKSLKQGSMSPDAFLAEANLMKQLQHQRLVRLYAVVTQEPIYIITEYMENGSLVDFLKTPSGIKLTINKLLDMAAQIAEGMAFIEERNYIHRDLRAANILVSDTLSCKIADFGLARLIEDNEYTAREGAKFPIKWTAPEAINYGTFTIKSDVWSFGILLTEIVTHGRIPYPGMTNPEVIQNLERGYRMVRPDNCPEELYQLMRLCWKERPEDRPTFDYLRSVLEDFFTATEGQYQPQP

[3] = Metabolic stability in mouse liver microsomes assessed as clearance measured upto 240 mins in presence of NADPH regenerating system by LC-MS/MS analysis; type: ADME, Microsome; settings: 4 h
KOPTK1 [4] = assay: Cytotoxicity against human KOPT-K1 cells incubated for 24 hrs by Celltiter-Glo assay; type: functional; settings: read-out: LC50 (the source's name)
In short: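 KOPT-K1 human T-ALL cells exposed to compound for 24 h. Viability read by CellTiter-Glo luminescence. LC50 derived from concentration-response curves.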

[5] = Permeability in human Caco-2 cells after 2 hrs by UPLC/MS analysis; type: ADME, cell-based; settings: caco-2, 2 h
[6] = biological target: Casein kinase I isoform alpha (Homo sapiens) (UniProt P48729); assay: Induction of CK1alpha degradation in human KOPT-K1 cells upto 100 nM incubated for 4 hrs by immunoblotting analysis; type: cell-based
In short: (§1)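 KOPT-K1 cells were treated with compound at concentrations up to 100 nM. Endogenous GSPT1, IKZF1 and CK1α abundance was assessed by immunoblotting.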

[7] = biological target: T1, Tyrosine-protein kinase Lck; assay: Induction of LCK degradation in human KOPT-K1 cells assessed as maximum degradation after 4 hrs by immunoblotting analysis relative to control; type: cell-based
In short: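 KOPT-K1 cells were treated with increasing concentrations of compound for 4 h. Endogenous LCK was assessed by immunoblot. Degradation was calculated from quantified band intensities, and DC50 from the average of three independent experiments.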
Target sequence in this assay (P06239 2-509 limits assumed): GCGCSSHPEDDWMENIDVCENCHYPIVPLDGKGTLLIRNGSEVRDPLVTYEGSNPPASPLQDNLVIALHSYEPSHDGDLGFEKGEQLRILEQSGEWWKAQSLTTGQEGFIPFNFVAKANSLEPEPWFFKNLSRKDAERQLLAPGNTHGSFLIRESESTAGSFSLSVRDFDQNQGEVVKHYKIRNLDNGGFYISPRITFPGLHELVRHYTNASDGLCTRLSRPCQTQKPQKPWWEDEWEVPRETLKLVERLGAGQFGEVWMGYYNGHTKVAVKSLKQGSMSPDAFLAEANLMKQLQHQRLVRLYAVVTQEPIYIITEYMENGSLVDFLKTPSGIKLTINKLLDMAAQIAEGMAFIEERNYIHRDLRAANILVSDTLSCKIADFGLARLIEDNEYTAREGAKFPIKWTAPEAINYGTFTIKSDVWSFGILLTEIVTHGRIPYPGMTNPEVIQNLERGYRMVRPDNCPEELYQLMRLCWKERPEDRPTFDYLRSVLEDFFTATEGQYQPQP

[8] = biological target: Eukaryotic peptide chain release factor GTP-binding subunit ERF3A (Homo sapiens) (UniProt P15170); assay: Induction of GSPT1 degradation in human KOPT-K1 cells upto 100 nM incubated for 4 hrs by immunoblotting analysis; type: cell-based; in short: as §1
[9] = biological target: DNA-binding protein Ikaros (Homo sapiens) (UniProt Q13422); assay: Induction of IKZF1 degradation in human KOPT-K1 cells upto 100 nM incubated for 4 hrs by immunoblotting analysis; type: cell-based; in short: as §1
KOPTK1 [10] = assay: Cytotoxicity against human KOPT-K1 cells incubated for 72 hrs by Celltiter-Glo assay; type: functional; settings: for CC50: read-out: LC50 (the source's name)
In short: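 Human T-ALL KOPT-K1 cells treated with compounds for 72 h. Viability measured by CellTiter-Glo. LC50 fitted from dose-response data, reported as the mean of three independent experiments ± SD.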

[11] = biological target: T1, Tyrosine-protein kinase Lck; assay: Induction of LCK degradation in human KOPT-K1 cells after 4 hrs by immunoblotting analysis; type: cell-based
Target sequence in this assay (P06239 whole entry): as the sequence (P06239 whole entry) above

[12] = Metabolic stability in mouse liver microsomes assessed as half life measured upto 240 mins in presence of NADPH regenerating system by LC-MS/MS analysis; type: ADME, Microsome
[13] = biological target: Protein cereblon/DNA damage-binding protein 1 (Homo sapiens, UniProt Q96SW2); assay: Displacement of Cy5-O-Len from 6His-tagged CRBN/DDB1 (unknown origin) incubated for 1 hr under dark condition by fluorescence polarization assay; type: protein assay
[14] = biological target: Eukaryotic peptide chain release factor GTP-binding subunit ERF3A (Homo sapiens) (UniProt P15170); assay: Induction of HiBiT-tagged GSPT1 degradation in HEK293T cells upto 10 uM incubated for 4 hrs; type: cell-based
In short: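 HiBiT-tagged GSPT1 in HEK293T cells was measured after compound exposure at concentrations up to 10 μM.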

Chain of Eukaryotic peptide chain release factor GTP-binding subunit ERF3A (Homo sapiens) (P15170 whole entry): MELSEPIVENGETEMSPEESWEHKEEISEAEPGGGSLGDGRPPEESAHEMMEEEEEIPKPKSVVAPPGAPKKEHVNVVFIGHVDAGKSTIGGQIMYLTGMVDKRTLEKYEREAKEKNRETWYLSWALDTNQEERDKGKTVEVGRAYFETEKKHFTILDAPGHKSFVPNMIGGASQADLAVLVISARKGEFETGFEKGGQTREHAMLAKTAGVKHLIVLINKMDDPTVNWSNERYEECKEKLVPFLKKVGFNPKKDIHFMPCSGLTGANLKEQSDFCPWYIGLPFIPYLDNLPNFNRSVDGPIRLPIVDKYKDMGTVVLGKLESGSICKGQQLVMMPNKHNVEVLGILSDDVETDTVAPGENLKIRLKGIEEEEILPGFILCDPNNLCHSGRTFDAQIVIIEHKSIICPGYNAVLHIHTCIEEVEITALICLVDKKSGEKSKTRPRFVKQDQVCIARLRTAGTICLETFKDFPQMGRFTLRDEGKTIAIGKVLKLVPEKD
Chain of DNA-binding protein Ikaros (Homo sapiens) (Q13422 whole entry): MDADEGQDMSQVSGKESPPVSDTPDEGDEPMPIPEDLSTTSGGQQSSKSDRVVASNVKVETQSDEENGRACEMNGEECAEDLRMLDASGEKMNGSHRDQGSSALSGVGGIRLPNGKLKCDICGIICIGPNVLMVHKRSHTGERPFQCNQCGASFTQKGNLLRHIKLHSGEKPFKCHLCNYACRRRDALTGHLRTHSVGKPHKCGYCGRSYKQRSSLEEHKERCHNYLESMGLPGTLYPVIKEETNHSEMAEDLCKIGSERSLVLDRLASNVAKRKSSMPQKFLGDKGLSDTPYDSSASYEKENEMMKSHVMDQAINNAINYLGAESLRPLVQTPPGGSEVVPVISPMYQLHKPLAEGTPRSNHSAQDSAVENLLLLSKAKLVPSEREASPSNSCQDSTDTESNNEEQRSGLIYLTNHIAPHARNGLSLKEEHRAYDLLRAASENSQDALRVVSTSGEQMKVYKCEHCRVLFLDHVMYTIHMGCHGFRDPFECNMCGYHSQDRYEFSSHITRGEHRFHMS
Chain of Casein kinase I isoform alpha (Homo sapiens) (P48729 2-337 limits assumed): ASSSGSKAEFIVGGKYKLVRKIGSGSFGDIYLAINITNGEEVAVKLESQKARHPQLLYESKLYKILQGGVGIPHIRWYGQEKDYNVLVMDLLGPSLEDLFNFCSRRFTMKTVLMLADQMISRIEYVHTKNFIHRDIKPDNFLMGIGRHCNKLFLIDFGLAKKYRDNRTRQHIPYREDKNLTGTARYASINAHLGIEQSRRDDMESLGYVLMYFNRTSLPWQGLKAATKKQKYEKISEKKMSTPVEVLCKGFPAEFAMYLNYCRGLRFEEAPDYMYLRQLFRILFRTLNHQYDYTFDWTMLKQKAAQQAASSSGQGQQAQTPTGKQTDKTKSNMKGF
Chain of Protein cereblon/DNA damage-binding protein 1 (Q96SW2 whole entry): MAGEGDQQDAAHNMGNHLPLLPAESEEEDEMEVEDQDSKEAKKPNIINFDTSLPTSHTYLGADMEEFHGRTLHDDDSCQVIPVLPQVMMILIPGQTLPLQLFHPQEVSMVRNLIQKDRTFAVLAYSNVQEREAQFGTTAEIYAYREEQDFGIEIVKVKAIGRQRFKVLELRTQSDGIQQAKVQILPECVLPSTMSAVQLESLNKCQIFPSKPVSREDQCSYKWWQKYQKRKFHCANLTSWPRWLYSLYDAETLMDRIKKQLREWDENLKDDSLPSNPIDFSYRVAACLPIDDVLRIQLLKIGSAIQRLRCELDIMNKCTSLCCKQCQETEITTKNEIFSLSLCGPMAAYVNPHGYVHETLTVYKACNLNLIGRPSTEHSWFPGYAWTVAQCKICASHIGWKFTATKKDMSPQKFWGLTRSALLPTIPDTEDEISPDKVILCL
Chain of Protein cereblon/DNA damage-binding protein 1 (Q16531 whole entry, further chain): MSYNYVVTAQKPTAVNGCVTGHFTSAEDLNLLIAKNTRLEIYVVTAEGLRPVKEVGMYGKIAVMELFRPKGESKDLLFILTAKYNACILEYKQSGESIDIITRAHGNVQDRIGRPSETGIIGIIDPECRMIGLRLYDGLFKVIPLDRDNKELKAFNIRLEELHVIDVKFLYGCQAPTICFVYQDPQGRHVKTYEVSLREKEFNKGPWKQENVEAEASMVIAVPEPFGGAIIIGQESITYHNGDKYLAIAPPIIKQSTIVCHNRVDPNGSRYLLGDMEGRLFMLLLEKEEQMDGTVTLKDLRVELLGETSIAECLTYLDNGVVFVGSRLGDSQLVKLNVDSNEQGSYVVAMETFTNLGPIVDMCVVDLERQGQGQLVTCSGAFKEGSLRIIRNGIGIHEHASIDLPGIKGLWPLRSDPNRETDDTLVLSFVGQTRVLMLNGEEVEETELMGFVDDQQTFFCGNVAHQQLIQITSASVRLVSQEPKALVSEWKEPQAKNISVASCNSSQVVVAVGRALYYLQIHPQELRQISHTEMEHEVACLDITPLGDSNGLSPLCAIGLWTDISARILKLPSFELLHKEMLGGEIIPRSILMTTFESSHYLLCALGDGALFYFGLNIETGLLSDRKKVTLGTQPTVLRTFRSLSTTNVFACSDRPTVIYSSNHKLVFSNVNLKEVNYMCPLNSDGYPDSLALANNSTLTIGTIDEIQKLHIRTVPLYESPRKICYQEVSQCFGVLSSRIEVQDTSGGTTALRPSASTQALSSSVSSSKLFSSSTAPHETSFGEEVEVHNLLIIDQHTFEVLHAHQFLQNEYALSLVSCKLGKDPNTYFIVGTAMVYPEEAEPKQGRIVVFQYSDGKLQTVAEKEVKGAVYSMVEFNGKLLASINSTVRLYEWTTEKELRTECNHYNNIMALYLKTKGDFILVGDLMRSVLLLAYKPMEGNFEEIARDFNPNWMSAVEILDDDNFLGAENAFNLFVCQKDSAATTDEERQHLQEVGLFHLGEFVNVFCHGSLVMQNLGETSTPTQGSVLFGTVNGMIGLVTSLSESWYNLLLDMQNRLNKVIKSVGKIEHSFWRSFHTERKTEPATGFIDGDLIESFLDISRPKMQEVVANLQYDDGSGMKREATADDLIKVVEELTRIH

Compound | T1/2 [1] [h] | DC50 [2] [nM] | Stability [3] | CC50 (KOPTK1 [4]) [nM] | permeability [5] | other results
Cc1nc(Nc2ncc(C(=O)Nc3c(C)cccc3Cl)s2)cc(N2CCN(CCCNC(=O)COc3ccc(C4CCC(=O)NC4=O)cc3)CC2)n1 (stereo not drawn) | > 48 | 6 | Unstable | 0.24 | Impermeable | 
Cc1nc(Nc2ncc(C(=O)Nc3c(C)cccc3Cl)s2)cc(N2CCN(CCCC(=O)N3CCN(c4ccc(N5CCC(=O)NC5=O)cc4)CC3)CC2)n1 |  |  | Unstable | 37 | Impermeable | Activity [6]: inactive; Emax [7]: 98.4%; Activity [8]: inactive; Activity [9]: inactive
Cc1nc(Nc2ncc(C(=O)Nc3c(C)cccc3Cl)s2)cc(N2CCN(CCCC(=O)N3CCN(c4ccc(C5CCC(=O)NC5=O)cc4)CC3)CC2)n1 (stereo not drawn) |  | 8 | Unstable | 0.005 | Impermeable | 
Cc1nc(Nc2ncc(C(=O)Nc3c(C)cccc3Cl)s2)cc(N2CCN(CCCNC(=O)COc3ccc(N4CCC(=O)NC4=O)cc3)CC2)n1 | > 48 | 15 | Unstable | 28 | Impermeable | Activity [6]: inactive; Emax [7]: 66%; Activity [8]: inactive; Activity [9]: inactive; CC50 (KOPTK1 [10]): 0.005 nM; DC50 [11]: 8 nM
O=C1CCN(c2ccc(N3CCNCC3)cc2)C(=O)N1 |  |  |  |  |  | Activity (KOPTK1 [10]): inactive
O=C(O)COc1ccc(N2CCC(=O)NC2=O)cc1 |  |  |  |  |  | Activity (KOPTK1 [10]): inactive
Cc1nc(Nc2ncc(C(=O)Nc3c(C)cccc3Cl)s2)cc(N2CCN(CCO)CC2)n1.O [DASATINIB] |  |  |  |  |  | half-life [12]: 0.82 h
Cc1nc(Nc2ncc(C(=O)Nc3c(C)cccc3Cl)s2)cc(N2CCN(CCCNC(=O)COc3cccc4c3C(=O)N(C3CCC(=O)NC3=O)C4=O)CC2)n1 (stereo not drawn) | 13 | 13 | Unstable | 8 | Impermeable | IC50 [13]: 1030 nM; Activity [14]: inactive; CC50 (KOPTK1 [10]): 10 nM
